Hits are enriched below; roughly 1% of the tested compounds scored in any of these assays.
LYPLA2 inh = LYPLA2 inhibitors, primary screen, counter-screen for PME1 inhibitor project, biochemical, fluorescence polarization, FP-Rh probe ABPP. inhibition, % at 5.9 µM. AID 2177, 2009. actives 0.38% (n = 320,000). Acyl-protein thioesterase 2 (Homo sapiens), O95372. recombinant LYPLA2;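 active = inhibition above the screen-wide mean plus 3 SD, limit set per campaign, cut at about 26% in these data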
Target sequence (O95372 whole entry, looked up): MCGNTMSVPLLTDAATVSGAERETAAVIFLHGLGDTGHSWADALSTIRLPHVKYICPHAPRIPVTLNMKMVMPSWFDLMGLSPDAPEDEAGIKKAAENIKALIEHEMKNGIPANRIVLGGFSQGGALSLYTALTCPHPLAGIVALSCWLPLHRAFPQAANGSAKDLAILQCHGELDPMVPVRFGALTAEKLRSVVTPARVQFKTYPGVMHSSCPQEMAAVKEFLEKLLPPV
procasp7 counter = procaspase-7 activators, primary screen, counter-screen for procaspase-3 activator project, biochemical, absorbance, HTS, human; Caspase-7 (Homo sapiens), P55210; recombinant procaspase-7, Ac-DEVD-pNA absorbance 405 nm; D23A/D198A/D206A triple mutant, cannot self-cleave; scale: DMSO 0, 5 µM enzyme 100; activation, % at 8.5 µM; actives 0.093% (n = 330,000);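 active = percent activation above the screen-wide mean plus 3 SD, cut at about 25% in these data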
Target sequence (P55210 whole entry D23A/D198A/D206A): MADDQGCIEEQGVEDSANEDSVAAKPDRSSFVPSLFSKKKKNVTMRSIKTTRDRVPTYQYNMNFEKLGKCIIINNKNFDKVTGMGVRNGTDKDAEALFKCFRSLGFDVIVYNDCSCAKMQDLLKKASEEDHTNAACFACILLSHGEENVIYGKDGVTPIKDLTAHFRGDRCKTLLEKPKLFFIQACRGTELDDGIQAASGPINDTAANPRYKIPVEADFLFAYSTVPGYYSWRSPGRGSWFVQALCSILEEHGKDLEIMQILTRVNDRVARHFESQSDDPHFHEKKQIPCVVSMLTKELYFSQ
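Assay system – Uncleavable procaspase-7 mutant enzyme · Quantity – 2 µM procaspase-7 mutant as dispensed · Times – 1 h preincubation, 2 h reaction · Dosing – single nominal 8.5 µM compound dose, 0.8% DMSO final · Buffer or medium – Zinc-free 50 mM HEPES buffer, pH 7.4, with NaCl and Triton X-100 · Detection – Epi-absorbance of released pNA at 405 nm, two timepoints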
PME-1 primary = PME-1 inhibitors via competitive probe labeling, primary screen, biochemical, fluorescence polarization, FP-Rh probe, HTS; Protein phosphatase methylesterase 1 (Homo sapiens), Q9Y570; recombinant PME-1; inhibition, % at 5.9 µM; actives 0.53% (n = 320,000); AID 2130, 2009;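 active = inhibition above the campaign mean of all compounds plus 3 SD, cut at about 26% in these data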;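 also: competitive labeling of PME-1 active site by serine hydrolase directed probe; inhibitors block probe labeling so polarization falls and inhibition rises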
LYPLA1 counter = LYPLA1 inhibitors, primary screen, counter-screen for PME1 inhibitor project, biochemical, fluorescence polarization, FP-Rh probe ABPP | inhibition, % at 5.9 µM | actives 0.16% (n = 320,000) | Acyl-protein thioesterase 1 (Homo sapiens), O75608 | AID 2174, 2009 | recombinant LYPLA1;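 active = inhibition above the mean of all tested compounds plus 3 SD, set per campaign, cut at about 14% in these data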;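 also: inhibitors block serine hydrolase probe labeling of LYPLA1 so polarization falls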
Fam108B counter = mouse Fam108B serine hydrolase inhibitors, primary screen, counter-screen for RBBP9 inhibitor project, biochemical, fluorescence polarization. recombinant Fam108B, FP-Rh probe fluorescence polarization. inhibition, % at 9.51 µM. actives 0.33% (n = 300,000). AID 1947, 2009;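 active = inhibition above the screen mean inhibition plus 3 SD, computed separately per campaign, cut at about 18% in these data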;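 also: inhibitors lower polarization as less probe binds the enzyme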
proCasp3 act = activators of human procaspase-3 D3A mutant, primary screen, biochemical, absorbance, PC-3 D3A mutant, single concentration; Caspase-3 (Homo sapiens), P42574; recombinant procaspase-3 D3A, Ac-DEVD-pNA absorbance 405 nm; activation, % at 8.5 µM; actives 0.11% (n = 330,000);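 active = activation above the mean of all tested compounds plus 3 SD, cut at about 21% in these data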
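Test system: Procaspase-3 D3A mutant; medium: Zinc-free HEPES/NaCl buffer with 0.01% Triton X-100 at pH 7.4; reagent: DEVD-pNA substrate; doses: one concentration, 8.5 µM nominal, 0.8% DMSO; times: 1 h preincubation plus 2 h reaction at 25 °C; signal: Epi-absorbance at 405 nm of released p-nitroaniline, 0 and 120 min; replicates: singlicate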
Fam108b inh conf = mouse Fam108b serine hydrolase inhibitors, confirmation, counter-screen for RBBP9 inhibitor project, biochemical, fluorescence polarization, triplicate | recombinant Fam108b, FP-Rh probe fluorescence polarization | inhibition, % at 9.51 µM | shares compounds with Fam108B counter | actives 44% (n = 930);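 active = inhibition above a limit from the primary screen, the mean over all compounds plus 3 SD, cut at about 19% in these data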;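 also: inhibitors free the probe so polarization falls as inhibition rises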
Fam108b ABPP HTS = inhibition of mouse Fam108b by HTS hits, late-stage follow-up, biochemical, gel-based ABPP, soluble recombinant form; AID 588649, 2011; inhibition, % at 20 µM; fluorophosphonate probe; actives 44% (n = 260); shares compounds with Fam108B counter; in the data active = inhibition above about 40%
Large screens that a line does not name were inactive (follow-up assays come after a bar, where shown).

COC(=O)c1ccccc1NC1=C/C(=N\S(=O)(=O)c2cccs2)c2ccccc2C1=O	Fam108B counter 20 | Fam108b inh conf inactive
COc1ccc(/C=N/NC(=O)C(=O)/C=C2\NC3(CCCC3)Cc3ccccc32)cc1	none
CC1(N(O)C=C2C=CC(=O)C=C2)CCCCC1=O (stereo not given)	none
O=[N+]([O-])c1cccc(N/N=C/c2cccc3ccccc23)c1	Fam108B counter 26 | Fam108b inh conf 23
COC(=O)c1ccccc1NC(=O)CSc1n[nH]c(-c2ccco2)n1	none
Oc1ccc(/C=N/Nc2ccnc3cc(Cl)ccc23)c(O)c1O	PME-1 primary 32, Fam108B counter 30 | Fam108b inh conf 93
Cc1ccc(NC2=C/C(=N/S(=O)(=O)c3cccs3)c3ccccc3C2=O)cc1	none
Cc1ccc(S(=O)(=O)NCCc2cccs2)cc1	none
Cc1ccc(NC(=O)CSc2nnc(C)n2C2CC2)cc1S(=O)(=O)N1CCOCC1	none (no result: Fam108B counter)
NNC(=O)c1oc2nc(-c3cccs3)cc(-c3ccco3)c2c1N	Fam108B counter 24 | Fam108b inh conf 24
O=C1C=C(Nc2ccccc2)CC(c2ccccc2)C1 (stereo not given)	none
CN(C)c1ccc(CNc2ccc3c(c2)ncn3C(C)(C)C)cc1	none
COCCCNC(=O)c1ccc(OC)c(OC2CCN(C(C)C)CC2)c1	none
NC(=O)CC(NC(=O)c1ccccc1)c1ccc(N2CCN(c3ccccc3)CC2)c([N+](=O)[O-])c1 (stereo not given)	none
O=C(N/N=C/c1c(O)ccc2ccccc12)c1cccc(C(F)(F)F)c1	Fam108B counter 19 | Fam108b inh conf inactive
N[C@H](CSCc1ccccc1)C(=O)Nc1ccc([N+](=O)[O-])cc1	PME-1 primary 26, Fam108B counter 29 | Fam108b inh conf inactive
Cc1ccc2[nH]c(=O)c(CNS(=O)(=O)c3ccccc3)c(-c3ccccc3)c2c1	none
CC(C)(C)c1nc2scc(-c3ccc(Cl)cc3)c2c(=O)o1	Fam108B counter 21 | Fam108b inh conf 19
O=C(O)C(S)C(S)C(=O)O (stereo not given)	Fam108B counter 21 | Fam108b inh conf inactive
CC1CC1C(=O)Nc1nc(-c2ccc(Cl)s2)cs1 (stereo not given)	Fam108B counter 20 | Fam108b inh conf inactive
Cc1c(Cc2ccccc2)c(=O)oc2cc(OCC(=O)c3ccccc3)ccc12	none
CCOC(=O)c1c(O)c(Cl)c(C)[nH]c1=O	none
CCN(CC(=O)NCc1ccc(F)cc1)C(=O)Cc1ccc(OC)cc1	none
Cn1ccnc1C(=O)c1ccccc1Cl	Fam108B counter 52 | Fam108b inh conf inactive
Cc1[nH]n(-c2ccccc2)c(=O)c1N=Nc1ccc2c(c1)OCCO2	none
COc1ccc(/C=N/NC(=O)c2cc(C)n(-c3ccccc3)c2C)cc1OC	none
Cc1ccc(C)c(Nc2c([N+](=O)[O-])cc(C(=O)N3CC(=O)Nc4ccccc43)cc2[N+](=O)[O-])c1	none
C/C(=N\Nc1ccc(C(=O)O)cc1)c1ccc2c(c1)Nc1ccccc1S2	PME-1 primary 28, Fam108B counter 30 | Fam108b inh conf 27
COC(=O)c1ccccc1NC1=C/C(=N\S(=O)(=O)c2ccc(C(=O)O)cc2)c2ccccc2C1=O	LYPLA2 inh 26, Fam108B counter 57 | Fam108b inh conf 72 | Fam108b ABPP HTS inactive
Cc1cccc(C(=O)Oc2ccccc2/C=N/Nc2ccc([N+](=O)[O-])cc2)c1	Fam108B counter 25 | Fam108b inh conf inactive
CCc1cc(C(=O)O)c(NC(=O)/C=C/c2ccc(OC)c(OC)c2)s1	Fam108B counter 32 | Fam108b inh conf inactive
COc1ccc(C=NNC(=O)c2cc(O)c(O)c(O)c2)cc1COc1ccc(C(=O)OCC(C)C)cc1	none (no result: LYPLA2 inh, procasp7 counter, PME-1 primary, LYPLA1 counter, Fam108B counter, proCasp3 act) | Fam108b ABPP HTS inactive
Oc1ccc(/C=N/Nc2ccnc3cc(Cl)ccc23)cc1O	PME-1 primary 42, Fam108B counter 55 | Fam108b inh conf 34
COc1ccc(C(=O)NCCS(=O)(=O)N2CCc3ccccc3C2)cc1OC	none
Cn1ccnc1C(=O)c1cccc(Br)c1	none
Cc1ccc(NS(=O)(=O)c2cc([N+](=O)[O-])ccc2NNC(=S)Nc2cccc(Cl)c2)c(C)c1	Fam108B counter 30 | Fam108b inh conf inactive
C=C1c2cccc(O)c2C(O)=C2C(=O)[C@]3(O)C(O)=C(C(N)=O)C(=O)[C@@H](N(C)C)[C@@H]3[C@@H](O)[C@H]12	Fam108B counter 26 | Fam108b inh conf inactive
COc1ccc(C2=NS(=O)(=O)N(C)C(C(=O)NCc3ccccn3)=C2)cc1OC	none
Cc1ccc(-c2cc(-c3ccco3)c3c(N)c(C(=O)NN)oc3n2)cc1	Fam108B counter 30 | Fam108b inh conf inactive
Cc1ccc(CCSc2ccc(C(C)C)cc2)cn1	none
CNC(=O)COc1ncnc2sc(C)c(C)c12	none
O=C(CCn1cccn1)Nc1ccc2c(c1)OCO2	Fam108B counter 18 | Fam108b inh conf inactive
Cc1cc(C)c(C#N)c(SCc2ccccc2[N+](=O)[O-])n1	none
C=CCn1c(O)c(N=Nc2ccccc2)c2ccccc21	none
CC(C)(C)NC(=O)C(c1ccc(-c2ccccc2)cc1)N(C[C@H]1CC[C@@H]([C@@H]2CC[C@H](CO)O2)O1)C(=O)c1ccccc1F (stereo not given in full)	none (no result: LYPLA2 inh, PME-1 primary, LYPLA1 counter, Fam108B counter)
COc1ccc(-c2cc(-c3c(O)c(OC)c4occc4c3OC)[nH]n2)cc1OC	PME-1 primary 31, Fam108B counter 23 | Fam108b inh conf inactive
CCN(C(=O)c1ccc(C)c(Br)c1)c1ccccc1	none
O=[N+]([O-])c1ccc(N/N=C/c2cccc(O)c2O)cc1	PME-1 primary 33, Fam108B counter 19 | Fam108b inh conf 93
C/C=C(\C)C(=O)NCCN1C2=NC[C@H](C(C)C)N2C[C@@H]1Cc1ccc(OC)cc1	Fam108B counter 21 | Fam108b inh conf inactive
CC(C)(C)c1nc2scc(-c3cccs3)c2c(=O)o1	Fam108B counter 55 | Fam108b inh conf 106 | Fam108b ABPP HTS 85

From PubChem BioAssay
